Published values gathered from unrelated publications.
Compare with care: the assays were run in different laboratories.
SLC10A2: Ileal sodium/bile acid cotransporter (SLC10A2, Homo sapiens, UniProt Q12908)
SETD7: Histone-lysine N-methyltransferase SETD7 (SETD7, Homo sapiens, UniProt Q8WTS6)
Methionyl-tRNA synthetase, putative: Methionyl-tRNA synthetase, putative (Trypanosoma brucei brucei, UniProt Q38C91)
STK35: Serine/threonine-protein kinase 35 (STK35, Homo sapiens, UniProt Q8TDR2)
ACVR2A: Activin receptor type-2A (ACVR2A, Homo sapiens, UniProt P27037)
BRD9: Bromodomain-containing protein 9 (BRD9, Homo sapiens, UniProt Q9H8M2)

Nc1nc(NC2CC2)c2ncn([C@H]3C=C[C@@H](CO)C3)c2n1
inhibition (SLC10A2; transporter uptake, inhibitor, radiometric; 1 mM): 13.1%

O=c1c(-c2cc(O)c(O)c(O)c2)coc2cc(O)c(O)c(O)c12
inhibition (SETD7; cell-free assay; 10 µM): 34%

Cc1cc2c(cc1N1C(=O)c3cccc4c(Cl)ccc(c34)C1=O)n(C)c(=O)n2C
ΔTm (PHIP (Homo sapiens, UniProt Q8WWQ0); thermal stability, DSF; 10 µM): -2.4 °C

Nc1ccn([C@H]2C[C@H](O)[C@@H](COP(=O)(O)OP(=O)(O)OP(=O)(O)O)O2)c(=O)n1
Km (DNA polymerase lambda (POLL, Homo sapiens, UniProt Q9UGP5); enzyme activity, substrate): 0.016 µM

O=C(Cc1cc(Cl)cc(Cl)c1)N1CCCC(c2nc3cc(Cl)c(Cl)cc3[nH]2)C1 (stereo not drawn)
ΔTm (Methionyl-tRNA synthetase, putative; thermal stability, DSF; 100 µM): 7 °C

Cc1ccc(C(=O)Nc2ccc(CN3CCN(C)CC3)c(C(F)(F)F)c2)cc1C#Cc1cnc2cccnn12
remaining activity (STK35; enzyme activity, inhibitor; 23.5 nM): 98%

Cn1c2c(c3ccc(Cl)c(Cl)c31)C(C#N)C1(CCN(C(=O)OC(C)(C)C)CC1)NC2=O (racemic)
ΔTm (ACVR2A; thermal stability, DSF; 10 µM): 0 °C

CC(=O)N[C@H]1CSSC[C@@H](C(=O)N[C@@H](Cc2c[nH]c3ccccc23)C(N)=O)NC(=O)[C@H](Cc2ccccc2)NC(=O)[C@H](CCCNC(=N)N)NC1=O
Emax (Melanocortin receptor 5 (MC5R, Homo sapiens, UniProt P33032); cAMP, agonist; HEK293; 3 min): 0%

CCOC(=O)[C@](CC)(CCCS(=O)(=O)CCOCCOCCNC(=O)OC(C)(C)C)NC(=O)c1ccc(C2CC2)c(Cc2ccc(F)cc2)n1
Emax (Cannabinoid receptor 2 (CNR2, Homo sapiens, UniProt P34972); cAMP, agonist): 89%

N#Cc1ccc(/C=C/CN(CC[C@H](N)C(=O)O)C[C@H]2O[C@@H](n3cnc4c(N)ncnc43)[C@H](O)[C@@H]2O)cc1
activity vs control (Histone-lysine N-methyltransferase SETD2 (SETD2, Homo sapiens, UniProt Q9BYW2); enzyme activity, inhibitor; 1 µM): 108%

C[C@@H]1C[C@H]2[C@@H]3CCC4=CC(=O)C=C[C@]4(C)[C@@]3(F)[C@@H](O)C[C@]2(C)[C@@]1(O)C(=O)CO
inhibition (SLC10A2; transporter uptake, inhibitor, radiometric; 1 mM): < 10%

Oc1ccc(-c2nc(-c3ccncc3)c(-c3ccc(F)cc3)[nH]2)cc1
ΔTm (PHIP, BD2 (Homo sapiens, UniProt Q8WWQ0); thermal stability, DSF; 10 µM): 0.27 °C

COc1cc(Cl)c(C(=O)N[C@@H](CN[C@H]2CC[C@@H](N)CC2)Cc2ccc(C#N)cc2)cc1-c1ccc(CN[C@H](C)c2ccc(C)cc2)o1
remaining activity (STK35; enzyme activity, inhibitor; 1 µM): 98%

Cc1cnc(Nc2ccc(OCCN3CCCC3)cc2)nc1Nc1cccc(S(=O)(=O)NC(C)(C)C)c1
ΔTm (BRD9; thermal stability, DSF; 10 µM): 0.58 °C

CN1CCN(c2ccc([N+](=O)[O-])cc2NC(=O)c2ccccc2)CC1
ΔTm (WD repeat-containing protein 5 (WDR5, Homo sapiens, UniProt P61964); thermal stability, DSF; 100 µM): 3.8 °C

C[S+]([O-])c1ccc(-c2nc(-c3ccncc3)c(-c3ccc(F)cc3)[nH]2)cc1 (stereo not drawn)
ΔTm (BRD9; thermal stability, DSF; 10 µM): -0.33 °C

O=C(O)C1=CC(=C(c2ccc(O)c(C(=O)O)c2)c2ccc(O)c(C(=O)O)c2)C=CC1=O
inhibition (SETD7; cell-free assay; 10 µM): 100%

CC(C(=O)O)c1cccc(C(=O)c2ccccc2)c1 (stereo not drawn)
inhibition (SLC10A2; transporter uptake, inhibitor, radiometric; 1 mM): 44%

O=C(Cc1cc(Cl)cc(Cl)c1)N1CCCC(c2nc3cc(F)ccc3[nH]2)C1 (stereo not drawn)
ΔTm (Methionyl-tRNA synthetase, putative; thermal stability, DSF; 100 µM): 8 °C

Nc1ncnc2occ(-c3ccc(NC(=O)Nc4cc(C(F)(F)F)ccc4F)cc3)c12
remaining signal (STK35; cell-free assay, inhibitor; 20 µM): 1.6%

Cn1c2c(c3ccc(Cl)c(Cl)c31)C(C#N)C1(CCCC1)NC2=O (stereo not drawn)
ΔTm (ACVR2A; thermal stability, DSF; 10 µM): 0 °C
